Tests used:
[1] = target: Histone-lysine N-methyltransferase 2A/WDR5 (Homo sapiens, UniProt P61964); test: Inhibition of MLL1-WDR5 (unknown origin) protein-protein interaction using Thr-FAM as probe by fluorescence polarization competition assay
Method in brief: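 Competitive FP with WDR5 and 10mer-Thr-FAM probe in 100 mM KH2PO4, 25 mM KCl, 0.01% Triton X-100, pH 6.5; read at λex 485 ± 25 nm, λem 535 ± 25 nm. IC50 from three independent replicates ± SD.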

[2] = system: MOLM-13; test: Antiproliferative activity against human MOLM-13 cells assessed as cell viability incubated for 72 hrs by CCK8 assay; assay type: functional, cell-based; settings: MOLM-13, 72 h
Method in brief: (§1)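 Cells seeded at 3000–6000 per well, exposed to inhibitor at several concentrations for 72 h; viability read with CCK8 kit. MV4-11 and K562 grown in modified IMDM + 10% FBS, pen/strep; MOLM-13 in RPMI-1640 + 10% FBS; HUVEC in modified DMEM + 10% FBS; 37 °C, 5% CO2. IC50 as mean ± SD of three independent experiments.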

[3] = Permeability of compound at pH 7.4 incubated for 4 hrs by PAMPA assay; assay type: ADME; settings: read-out: permeability
Method in brief: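 Double-sink PAMPA: compound diluted in pH 7.4 donor buffer, permeation through artificial membrane to acceptor over 4 h at 25 °C; donor and acceptor read by UV; mean ± SD of three independent experiments.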

[4] = system: K562; test: Antiproliferative activity against human K562 cells assessed as cell viability incubated for 72 hrs by CCK8 assay; assay type: functional, cell-based; settings: K562, 72 h; method in brief: as §1
[5] = system: HUVEC; test: Antiproliferative activity against human HUVEC cells assessed as cell viability incubated for 72 hrs by CCK8 assay; assay type: cell-based; method in brief: as §1
[6] = system: MV4-11; test: Antiproliferative activity against human MV4-11 cells assessed as cell viability incubated for 72 hrs by CCK8 assay; assay type: functional, cell-based; settings: MV4-11, 72 h; method in brief: as §1
[7] = target: Histone-lysine N-methyltransferase 2A/WDR5 (Homo sapiens) (UniProt P61964+Q03164); test: Inhibition of MLL1-WDR5 (unknown origin) protein-protein interaction at 100 uM by competitive fluorescence polarization assay

SMILES | IC50 [1] [µM] | other results
Cc1nc(Cl)c(N)c(Nc2cc([N+](=O)[O-])ccc2N2CCN(C)CC2)n1 | 12.1 | 
CN1CCN(c2cc(F)c(-c3ccc(C(=O)NCCN4CCOCC4)cc3)cc2Nc2ncnc(Cl)c2N)CC1 | 74 | IC50 [2]: 23.1 µM; Papp at 4 h [3]: 10.5 ×10⁻⁶ cm/s; IC50 [4]: > 100 µM; IC50 [5]: > 100 µM; IC50 [6]: 27.7 µM
Nc1c(Cl)ncnc1Nc1cc([N+](=O)[O-])ccc1N1CCOCC1 | > 50 | 
CN1CCN(c2ccc([N+](=O)[O-])cc2Nc2nccc(N)n2)CC1 | > 50 | 
Cc1c(-c2ccc(C(=O)N(C)C)cc2)ccc(N2CCN(C)CC2)c1Nc1ncnc(Cl)c1N | 0.67 | 
CN1CCN(c2cc(F)c(-c3ccc(C(=O)NCCCN4CCOCC4)cc3)cc2Nc2ncnc(Cl)c2N)CC1 | 0.021 | IC50 [2]: 17.3 µM; Papp at 4 h [3]: 9.14 ×10⁻⁶ cm/s; IC50 [4]: 70.1 µM; IC50 [5]: > 100 µM; IC50 [6]: 25.6 µM
CN1CCN(c2ccc(-c3ccc(NC(=O)C4CCOCC4)cc3)c(F)c2Nc2ncnc(Cl)c2N)CC1 | 176 | 
CN1CCN(c2cc(F)c(-c3ccc(C(=O)N4CCOCC4)cc3)cc2Nc2ncnc(Cl)c2N)CC1 | 36 | IC50 [2]: 16.5 µM; Papp at 4 h [3]: 13.7 ×10⁻⁶ cm/s; IC50 [4]: 88.7 µM; IC50 [5]: > 100 µM; IC50 [6]: 19.6 µM
CN1CCN(c2ccc([N+](=O)[O-])cc2Nc2ncccc2N)CC1 | > 50 | 
CN1CCN(c2ccc(-c3ccc(C(=O)NCCN4CCOCC4)cc3)cc2Nc2ncnc(Cl)c2N)CC1 | 0.18 | 
CN1CCN(c2ccc(-c3ccc(C(=O)N4CCC(O)CC4)cc3)cc2Nc2ncnc(Cl)c2N)CC1 | 0.11 | 
CN1CCN(c2ccc([N+](=O)[O-])cc2Nc2ncccn2)CC1 | > 50 | 
CN1CCN(c2ccc([N+](=O)[O-])cc2Nc2cc(N3CCC3)ncn2)CC1 | > 50 | 
CN1CCN(c2cc(F)c(-c3ccc(C(=O)N4CCC(O)CC4)cc3)cc2Nc2ncnc(Cl)c2N)CC1 | 33 | 
Cc1cc(N2CCN(C)CC2)c(Nc2ncnc(Cl)c2N)cc1-c1ccc(C(=O)NCCCN2CCOCC2)cc1 | 465 | 
CN1CCN(c2cc(F)c(-c3ccc(C(=O)NCC4CCOCC4)cc3)cc2Nc2ncnc(Cl)c2N)CC1 | 36 | IC50 [2]: 12.3 µM; Papp at 4 h [3]: 16.9 ×10⁻⁶ cm/s; IC50 [4]: 81.7 µM; IC50 [5]: > 100 µM; IC50 [6]: 15.7 µM
Nc1c(Cl)ncnc1Nc1cc([N+](=O)[O-])ccc1N1CCNCC1 | 45.1 | 
CCN1CCN(C(=O)c2ccc(-c3ccc(N4CCN(C)CC4)c(Nc4ncnc(Cl)c4N)c3F)cc2)CC1 | 112 | 
CCN1CCN(c2ccc([N+](=O)[O-])cc2Nc2ncnc(Cl)c2N)CC1 | 38.1 | 
CN1CCN(c2ccc([N+](=O)[O-])cc2Nc2cc(N3CCCC3)ncn2)CC1 | > 50 | 
CN1CCN(C(=O)c2ccc(-c3ccc(N4CCN(C)CC4)c(Nc4ncnc(Cl)c4N)c3)cc2)CC1 | 0.22 | 

SMILES | IC50 [1] [µM] | other results
Nc1c(Cl)ncnc1Nc1cc([N+](=O)[O-])ccc1N1CCN(CCO)CC1 | > 50 | 
CN1CCN(c2ccc(-c3ccc(C(=O)N4CCC(C)(O)CC4)cc3)cc2Nc2ncnc(Cl)c2N)CC1 | 0.16 | 
Cc1nc(Cl)cc(Nc2cc([N+](=O)[O-])ccc2N2CCN(C)CC2)n1 | > 50 | 
CN1CCN(c2ccc(-c3ccc(C(=O)N(C)C)cc3)c(F)c2Nc2ncnc(Cl)c2N)CC1 | 240 | 
CN1CCC(C(=O)Nc2ccc(-c3ccc(N4CCN(C)CC4)c(Nc4ncnc(Cl)c4N)c3F)cc2)CC1 | 105 | 
CN1CCN(c2ccc([N+](=O)[O-])cc2Nc2ncncc2N)CC1 | > 50 | 
CN1CCN(c2ccc(-c3ccc(C(=O)NCCN4CCOCC4)cc3)c(F)c2Nc2ncnc(Cl)c2N)CC1 | 102 | 
CN1CCN(c2ccc([N+](=O)[O-])cc2Nc2ncnc3ccccc23)CC1 |  | inhibition [7]: 35.8%
CN1CCC(NC(=O)c2ccc(-c3ccc(N4CCN(C)CC4)c(Nc4ncnc(Cl)c4N)c3)cc2)CC1 | 0.23 | 
CN1CCN(c2ccc(-c3ccc(C(=O)N4CCOCC4)cc3)c(F)c2Nc2ncnc(Cl)c2N)CC1 | 117 | 
CN1CCN(c2ccc(-c3ccc(C(=O)N4CCOCC4)cc3)cc2Nc2ncnc(Cl)c2N)CC1 | 0.19 | 
CN1CCN(c2ccc(-c3ccc(C(=O)NCCCN4CCOCC4)cc3)cc2Nc2ncnc(Cl)c2N)CC1 | 0.16 | 
CN1CCN(c2ccc(-c3ccc(C(=O)NCCCN4CCOCC4)cc3)c(F)c2Nc2ncnc(Cl)c2N)CC1 | 69 | 
CN1CCN(c2ccc([N+](=O)[O-])cc2Nc2cc(N(C)C)ncn2)CC1 | > 50 | 
CN1CCN(c2ccc(-c3ccc(C(=O)NC4CCOCC4)cc3)cc2Nc2ncnc(Cl)c2N)CC1 | 0.42 | 
Nc1c(Cl)ncnc1Nc1cc([N+](=O)[O-])ccc1N1CCN(c2ccccc2)CC1 | > 50 | 
Nc1c(Cl)ncnc1Nc1cc([N+](=O)[O-])ccc1N1CCN(C2CC2)CC1 | > 50 | 
CN1CCN(c2ccc(-c3ccc(NC(=O)CC4CCOCC4)cc3)c(F)c2Nc2ncnc(Cl)c2N)CC1 | 85 | 
CN1CCN(c2ccc([N+](=O)[O-])cc2Nc2ncnc(Cl)c2[N+](=O)[O-])CC1 | > 50 | 
Cc1c(Cl)ncnc1Nc1cc([N+](=O)[O-])ccc1N1CCN(C)CC1 | > 50 | 
CN1CCN(c2ccc([N+](=O)[O-])cc2Nc2cc(Cl)nc(N)n2)CC1 | 20.4 | 
